ABHD4 inh: ABHD4 (mouse) inhibition, primary FP screen; purified mABHD4, FP-Rh probe fluorescence polarization; 0.54% of 370,000 active; Q8VD66; AID 720543; inhibition, % at 8.92 µM;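 active = inhibition exceeding the mean over every tested compound plus 3 SD, cut at about 30% in these data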
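Assay system: Wild-type mouse ABHD4 protein | Medium: HEPES pH 7.0 buffer, 150 mM NaCl, 0.01% Pluronic F-127 | Incubation: Enzyme–compound pre-incubation 45 min, then probe 60 min, both 25 °C | Technique: Fluorescence polarization with parallel and perpendicular emission, 525/598 nm | Evaluation: % inhibition of FP-Rh probe binding versus controls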
TCR-CD3 inh: inhibitors of human TCR-CD3 interaction. TAMRA-labeled TCR probe fluorescence, biochemical. inhibition, % at 9.4 µM. 0.37% of 360,000 active. AID 651800; in the data active = inhibition above about 19%;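 also: recombinant mutant TCR 2C K166C tagged with TAMRA read by polarization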
rCAG binder: r(CAG) repeat RNA binding; TO-PRO-1 dye displacement fluorescence; inhibition, % at 3 µM; 1.3% of 370,000 active; AID 651821;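 active = inhibition above the plate cutoff, the mean of all test compounds on that plate plus 3 SD, cut at about 35% in these data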;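 also: higher means more dye released from RNA so lower well fluorescence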
PRMT1 inh: blocks human protein arginine methyltransferase 1 | recombinant PRMT1, activity-based probe fluorescence polarization | inhibition, % at 2.79 µM | 1.3% of 370,000 active;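 active = inhibition above about 21% made by adding two undisclosed values, limit read from the data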
SIAE primary: human SIAE inhibition, primary screen; Q9HAT2; SIAE FP-Rh probe binding, fluorescence polarization; inhibition, % at 9.66 µM; 0.69% of 370,000 active; AID 1053197;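 active = inhibition above a cutoff: mean of compounds within the control limits plus 3 SD of those, cut at about 17% in these data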
Target sequence (Q9HAT2 whole entry, looked up): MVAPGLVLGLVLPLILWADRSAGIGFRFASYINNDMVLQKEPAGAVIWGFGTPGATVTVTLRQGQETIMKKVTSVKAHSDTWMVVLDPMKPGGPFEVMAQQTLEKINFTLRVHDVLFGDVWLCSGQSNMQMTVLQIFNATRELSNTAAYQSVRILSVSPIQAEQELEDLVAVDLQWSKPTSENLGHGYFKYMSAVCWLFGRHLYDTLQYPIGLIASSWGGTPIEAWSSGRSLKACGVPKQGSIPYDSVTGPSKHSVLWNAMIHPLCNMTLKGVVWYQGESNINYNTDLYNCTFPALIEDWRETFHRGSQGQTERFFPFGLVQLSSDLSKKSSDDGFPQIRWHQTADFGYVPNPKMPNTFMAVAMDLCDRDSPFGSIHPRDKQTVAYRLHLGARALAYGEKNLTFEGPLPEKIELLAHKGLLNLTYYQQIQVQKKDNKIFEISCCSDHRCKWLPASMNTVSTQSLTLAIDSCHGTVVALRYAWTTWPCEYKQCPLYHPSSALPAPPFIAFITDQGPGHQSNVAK
rCAG binder conf: r(CAG) RNA repeat binding, confirmation; inhibition, % at 3 µM; 70% of 4,300 active; AID 652065; TO-PRO-1 dye displacement fluorescence; shares compounds with rCAG binder;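 active = inhibition above a per-plate cutoff, the mean inhibition of sample wells plus 3 SD, cut at about 35% in these data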;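 also: loss of TO-PRO-1 fluorescence as compound displaces dye from 1x1 AA loop RNA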
dCAG dye counter: disrupts DNA CAG TO-PRO-1 complex, flagging rCAG hits; shares compounds with rCAG binder; d(CAG) DNA oligo TO-PRO-1 dye displacement, fluorescence; inhibition, % at 3 µM; 94% of 4,300 active;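 active = inhibition above its plate's cutoff, the mean test-well inhibition plus 3 SD, cut at about 4.8% in these data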;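 also: hits displace the dye from DNA and so lower well fluorescence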
DNA CAG DR: disrupts DNA CAG TO-PRO-1 complex in dose response; DNA CAG/GTC duplex TO-PRO-1 dye displacement fluorescence; 20% of 250 active; IC50, µM; shares compounds with rCAG binder; AID 686960; in the data active = IC50 below about 10 µM
PRMT1 confirm: confirmation of human PRMT1 inhibitors. 42% of 3,300 active. inhibition, % at 2.79 µM. shares compounds with PRMT1 inh. AID 687036. recombinant His-PRMT1, activity-based probe fluorescence polarization;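 active = mean inhibition across replicates above the hit cutoff derived for the earlier primary screen, cut at about 22% in these data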
ABHD4 confirm: confirmation of mouse ABHD4 inhibitors; 55% of 1,800 active; shares compounds with ABHD4 inh; inhibition, % at 8.92 µM; purified mABHD4, FP-Rh probe fluorescence polarization;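 active = mean inhibition across replicates above the hit cutoff set in the primary screen, cut at about 30% in these data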
SIAE inh conf: confirmation of human SIAE inhibitors. 13% of 2,300 active. SIAE FP-Rh activity-based probe, fluorescence polarization. inhibition, % at 9.66 µM. shares compounds with SIAE primary;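 active = mean inhibition of the replicates above the hit cutoff set in the primary screen, cut at about 17% in these data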;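 also: inhibitors lower polarization as more probe stays unbound to SIAE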
Hits are given with their value. Only some compounds are listed: those with a hit (about 3.3% of all), similar ones and a draw of the others.

Results for Cc1[nH]c2ccccc2c1/C=N/NC(=O)c1cccc(S(=O)(=O)Nc2ccccc2Cl)c1 ?
ABHD4 inh: inactive; TCR-CD3 inh: inactive; rCAG binder: 48; PRMT1 inh: inactive; SIAE primary: 37; rCAG binder conf: 63; dCAG dye counter: 21; SIAE inh conf: inactive

What do the screens show for `COc1ccc(CN(CCN2CCOCC2)C(=O)c2cc(F)ccc2F)cc1OC`?
ABHD4 inh: inactive; rCAG binder: inactive; PRMT1 inh: inactive; SIAE primary: inactive

Results for CCn1cc(S(=O)(=O)N2CCCC2)cn1 ?
ABHD4 inh: inactive; TCR-CD3 inh: inactive; rCAG binder: inactive; PRMT1 inh: inactive; SIAE primary: inactive

Results for CCNc1ccc(Br)cc(C(=O)/C=C/c2ccc(Cl)cc2Cl)c1=O ?
ABHD4 inh: 35.2; TCR-CD3 inh: inactive; rCAG binder: 44.5; PRMT1 inh: 27.0; SIAE primary: 17.3; rCAG binder conf: 48.1; dCAG dye counter: 21.2; ABHD4 confirm: 31.0; SIAE inh conf: inactive

Results for O=c1c2ccccc2nc(N/N=C/c2c(O)ccc3ccccc23)n1O ?
ABHD4 inh: 34.1; TCR-CD3 inh: inactive; rCAG binder: 34.7; PRMT1 inh: inactive; SIAE primary: 18.2; rCAG binder conf: 71.1; dCAG dye counter: 30.5; ABHD4 confirm: 33.6; SIAE inh conf: inactive

Results for CCC(c1nnc(SCC(=O)NCC2CCCO2)n1Cc1ccccc1)N(C)C (stereo unspecified) ?
ABHD4 inh: inactive; TCR-CD3 inh: inactive; rCAG binder: inactive; PRMT1 inh: inactive; SIAE primary: inactive

How did O=C(Nc1sc(-c2ccccc2)cc1C(=O)O)c1ccccc1 do in these assays?
ABHD4 inh: 36; TCR-CD3 inh: inactive; rCAG binder: 85; PRMT1 inh: inactive; SIAE primary: inactive; rCAG binder conf: 73; dCAG dye counter: 34; DNA CAG DR: inactive; ABHD4 confirm: 37

What do the screens show for `CCc1cccc2c(/C=N/NC(=O)c3cccc(S(=O)(=O)Nc4ccccc4Cl)c3)c[nH]c12`?
ABHD4 inh: inactive; TCR-CD3 inh: inactive; rCAG binder: 57; PRMT1 inh: inactive; SIAE primary: 36; rCAG binder conf: 72; dCAG dye counter: 31; DNA CAG DR: inactive; SIAE inh conf: inactive

What do the screens show for `Cc1ccc(C(=O)CC(=O)c2ccccc2C)c(O)c1`?
ABHD4 inh: inactive; TCR-CD3 inh: inactive; rCAG binder: inactive; PRMT1 inh: inactive; SIAE primary: inactive

What do the screens show for `CNc1ccc(Br)cc(C(=O)/C=C/c2cc(OC)ccc2OC)c1=O`?
ABHD4 inh: 38; TCR-CD3 inh: inactive; rCAG binder: 43; PRMT1 inh: 26; SIAE primary: 17; rCAG binder conf: 38; dCAG dye counter: 16; ABHD4 confirm: 40

How did Cc1cc(C)cc(NC(=O)O[C@@H]2CC[C@@]34CCCN3C(=O)CCC[C@H]4C2)c1 do in these assays?
ABHD4 inh: inactive; PRMT1 inh: inactive; SIAE primary: inactive

Results for COc1ccc(NC(=O)C(c2ccnc3ccccc23)n2c(=O)c(-c3ccccc3)nc3ccccc32)cc1 (stereo unspecified) ?
ABHD4 inh: inactive; TCR-CD3 inh: inactive; rCAG binder: inactive; PRMT1 inh: inactive; SIAE primary: inactive

What do the screens show for `O=C(c1ccccc1)c1ccc2nc(-c3ccco3)c(-c3ccco3)nc2c1`?
ABHD4 inh: 43.7; TCR-CD3 inh: inactive; rCAG binder: 42.4; PRMT1 inh: 34.1; SIAE primary: 25.0; rCAG binder conf: 70.4; dCAG dye counter: 36.4; ABHD4 confirm: inactive; SIAE inh conf: inactive
